Reference: ChEMBL document CHEMBL1772954, “Antifungal, cytotoxic and SAR studies of a series of N-alkyl, N-aryl and N-alkylphenyl-1,4-pyrrolediones and related compounds” (Bioorg Med Chem, 2011)
≈ marks a conversion by molar mass, not a printed value.

What was measured:
MCF7 = assay: Cytotoxicity against human MCF7 cells assessed as cell growth after 2 days by sulforhodamine B assay; format: functional; conditions: MCF7, 48 h
How it was run: (§1)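 NCI cell lines were run by the Monks method: cells were plated with compounds from DMSO stocks and incubated 2 days at 37 °C in 5% CO2, in duplicate. Cells were fixed with cold TCA, stained with 0.4% SRB, and the bound dye was solubilized in 10 mM tris-base and read at 515 nm. The zero-day control was subtracted, and GI50 was taken from the curves.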

NCI-H460 = assay: Cytotoxicity against human H460 cells assessed as cell growth after 2 days by sulforhodamine B assay; format: functional; conditions: NCI-H460, 48 h; how it was run: as §1
SF-268 = assay: Cytotoxicity against human SF268 cells assessed as cell growth after 2 days by sulforhodamine B assay; format: functional; conditions: SF-268, 48 h; how it was run: as §1
[1] = Cytotoxicity against human erythrocytes assessed as hemolysis by spectrometric analysis; format: cell-based, Erythrocyte
How it was run: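 Human heparinized red blood cells were washed in PBS at pH 7.0 and suspended at 4% in sterile 5% glucose. Compounds from DMSO stocks were diluted in 5% glucose to final concentrations of 250 to 0.24 µg/ml and incubated with the cells at 37 °C. Released hemoglobin was read at 540 nm. HC50 is the concentration giving 50% lysis relative to the drug-free value.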

Candida albicans = assay: Antifungal activity against Candida albicans ATCC 10213; format: functional
How it was run: (§2)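 CLSI M27-A3 broth microdilution in RPMI-1640 buffered to pH 7.0 with MOPS. Inoculum 1-5 × 10^3 CFU/mL. Compound twofold dilutions from 250 to 0.24 µg/ml, final DMSO <1%. Incubated at 35 °C in a moist, dark chamber and read at 48 h. MIC is the lowest concentration giving total growth inhibition. For MFC, 5 µL from clear wells was plated in duplicate on SDA; MFC is the lowest concentration with no growth.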

Candida tropicalis = assay: Antifungal activity against Candida tropicalis C 131 2000; format: functional; how it was run: as §2
Saccharomyces cerevisiae = assay: Antifungal activity against Saccharomyces cerevisiae ATCC 9763; format: functional; how it was run: as §2
Cryptococcus neoformans = assay: Antifungal activity against Cryptococcus neoformans ATCC 32264; format: functional; how it was run: as §2
Aspergillus fumigatus = assay: Antifungal activity against Aspergillus fumigatus ATCC 26934; format: functional
How it was run: (§3)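 Broth microdilution per CLSI M38-A2 in RPMI-1640 with MOPS at pH 7.0. Inoculum 1-5 × 10^3 CFU/mL, with twofold compound dilutions spanning 250-0.24 µg/ml (final DMSO <1%). Plates incubated at 35 °C, moist and dark, and read when the control fungus had grown. MIC is total growth inhibition. MFC comes from subculturing clear wells in duplicate onto SDA.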

Aspergillus flavus = assay: Antifungal activity against Aspergillus flavus ATCC 9170; format: functional; how it was run: as §3
Aspergillus niger = assay: Antifungal activity against Aspergillus niger ATCC 9029; format: functional; how it was run: as §3
Nannizzia gypsea = assay: Antifungal activity against Microsporum gypseum C 115 2000; format: functional
How it was run: (§4)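 Dermatophytes tested by CLSI M38-A2 microdilution in MOPS-buffered RPMI-1640 at pH 7.0. Inoculum 1-5 × 10^3 CFU/mL; compounds 250 to 0.24 µg/ml in twofold steps, final DMSO <1%. Incubated at 28 °C in a moist, dark chamber and read according to control growth. MIC is the lowest concentration with complete inhibition. MFC is the lowest concentration with no growth after duplicate subculture on SDA.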

Trichophyton rubrum = assay: Antifungal activity against Trichophyton rubrum C 113 2000; format: functional; how it was run: as §4
[2] = system: Trichophyton mentagrophytes; assay: Antifungal activity against Trichophyton mentagrophytes ATCC 9972; format: functional; how it was run: as §4

| Structure (SMILES) | MIC (Candida albicans) [µg/mL] | MIC (Candida tropicalis) [µg/mL] | MIC (Saccharomyces cerevisiae) [µg/mL] | MIC (Cryptococcus neoformans) [µg/mL] | MIC (Aspergillus fumigatus) [µg/mL] | MIC (Aspergillus flavus) [µg/mL] | MIC (Aspergillus niger) [µg/mL] | MIC (Nannizzia gypsea) [µg/mL] | MIC (Trichophyton rubrum) [µg/mL] | MIC [2] [µg/mL] | MFC (Candida albicans) [µg/mL] | MFC (Candida tropicalis) [µg/mL] | MFC (Saccharomyces cerevisiae) [µg/mL] | MFC (Cryptococcus neoformans) [µg/mL] | MFC (Aspergillus fumigatus) [µg/mL] | MFC (Aspergillus flavus) [µg/mL] | MFC (Aspergillus niger) [µg/mL] | MFC (Nannizzia gypsea) [µg/mL] | MFC (Trichophyton rubrum) [µg/mL] | MFC [2] [µg/mL] | other results |
| --- | --- | --- | --- | --- | --- | --- | --- | --- | --- | --- | --- | --- | --- | --- | --- | --- | --- | --- | --- | --- | --- |
| O=C1C(Cl)=C(Cl)C(=O)N1Cc1ccccc1 | 15.6 (≈ 61 µM) | 31.2 (≈ 122 µM) | 7.81 (≈ 30.5 µM) | 7.81 (≈ 30.5 µM) | 15.6 (≈ 61 µM) | 31.2 (≈ 122 µM) | 31.2 (≈ 122 µM) | 15.6 (≈ 61 µM) | 7.81 (≈ 30.5 µM) | 7.81 (≈ 30.5 µM) | 31.2 (≈ 122 µM) | 31.2 (≈ 122 µM) | 15.6 (≈ 61 µM) | 15.6 (≈ 61 µM) | 31.2 (≈ 122 µM) | 31.2 (≈ 122 µM) | 62.5 (≈ 244 µM) | 31.2 (≈ 122 µM) | 15.6 (≈ 61 µM) | 15.6 (≈ 61 µM) | GI50 (MCF7): > 10 µg/mL; GI50 (NCI-H460): > 10 µg/mL; GI50 (SF-268): > 10 µg/mL; HC50 [1]: > 250 µg/mL |
| CC1=CC(O)N(CCc2ccccc2)C1=O (configuration not stated) | > 250 | > 250 | > 250 | > 250 | > 250 | > 250 | > 250 | > 250 | > 250 | > 250 | > 250 | > 250 | > 250 | > 250 | > 250 | > 250 | > 250 | > 250 | > 250 | > 250 |  |
| CC1=CC(O)N(CCCc2ccccc2)C1=O (configuration not stated) | > 250 | > 250 | > 250 | > 250 | > 250 | > 250 | > 250 | > 250 | > 250 | > 250 | > 250 | > 250 | > 250 | > 250 | > 250 | > 250 | > 250 | > 250 | > 250 | > 250 |  |
| CC1=CC(O)N(CCCCc2ccccc2)C1=O (configuration not stated) | > 250 | > 250 | > 250 | > 250 | > 250 | > 250 | > 250 | > 250 | > 250 | > 250 | > 250 | > 250 | > 250 | > 250 | > 250 | > 250 | > 250 | > 250 | > 250 | > 250 |  |

Compounds with a lower MIC (Candida albicans), results first:

| MIC (Candida albicans) [µg/mL] | MIC (Candida tropicalis) [µg/mL] | MIC (Saccharomyces cerevisiae) [µg/mL] | MIC (Cryptococcus neoformans) [µg/mL] | MIC (Aspergillus fumigatus) [µg/mL] | MIC (Aspergillus flavus) [µg/mL] | MIC (Aspergillus niger) [µg/mL] | MIC (Nannizzia gypsea) [µg/mL] | MIC (Trichophyton rubrum) [µg/mL] | MIC [2] [µg/mL] | Structure (SMILES) | MFC (Candida albicans) [µg/mL] | MFC (Candida tropicalis) [µg/mL] | MFC (Saccharomyces cerevisiae) [µg/mL] | MFC (Cryptococcus neoformans) [µg/mL] | MFC (Aspergillus fumigatus) [µg/mL] | MFC (Aspergillus flavus) [µg/mL] | MFC (Aspergillus niger) [µg/mL] | MFC (Nannizzia gypsea) [µg/mL] | MFC (Trichophyton rubrum) [µg/mL] | MFC [2] [µg/mL] | other results |
| --- | --- | --- | --- | --- | --- | --- | --- | --- | --- | --- | --- | --- | --- | --- | --- | --- | --- | --- | --- | --- | --- |
| 7.81 (≈ 28.9 µM) | 15.6 (≈ 57.9 µM) | 3.9 (≈ 14.4 µM) | 7.81 (≈ 28.9 µM) | 15.6 (≈ 57.9 µM) | 15.6 (≈ 57.9 µM) | 15.6 (≈ 57.9 µM) | 15.6 (≈ 57.9 µM) | 3.9 (≈ 14.4 µM) | 7.81 (≈ 28.9 µM) | O=C1C(Cl)=C(Cl)C(=O)N1CCc1ccccc1 | 15.6 (≈ 57.9 µM) | 31.2 (≈ 116 µM) | 7.81 (≈ 28.9 µM) | 7.81 (≈ 28.9 µM) | 15.6 (≈ 57.9 µM) | 15.6 (≈ 57.9 µM) | 31.2 (≈ 116 µM) | 31.2 (≈ 116 µM) | 7.81 (≈ 28.9 µM) | 15.6 (≈ 57.9 µM) | GI50 (MCF7): > 10 µg/mL; GI50 (NCI-H460): > 10 µg/mL; GI50 (SF-268): > 10 µg/mL; HC50 [1]: > 250 µg/mL |
| 7.81 (≈ 27.5 µM) | 7.81 (≈ 27.5 µM) | 3.9 (≈ 13.7 µM) | 3.9 (≈ 13.7 µM) | 15.6 (≈ 55 µM) | 15.6 (≈ 55 µM) | 15.6 (≈ 55 µM) | 15.6 (≈ 55 µM) | 3.9 (≈ 13.7 µM) | 3.9 (≈ 13.7 µM) | O=C1C(Cl)=C(Cl)C(=O)N1CCCc1ccccc1 | 15.6 (≈ 55 µM) | 15.6 (≈ 55 µM) | 3.9 (≈ 13.7 µM) | 3.9 (≈ 13.7 µM) | 31.2 (≈ 110 µM) | 31.2 (≈ 110 µM) | 15.6 (≈ 55 µM) | 15.6 (≈ 55 µM) | 7.81 (≈ 27.5 µM) | 7.81 (≈ 27.5 µM) | GI50 (MCF7): > 10 µg/mL; GI50 (NCI-H460): > 10 µg/mL; GI50 (SF-268): > 10 µg/mL; HC50 [1]: > 250 µg/mL |
